# Source: the RNAGym collection of RNA variant scans (doi:10.1126/science.aae0568)
# This sample holds only a part of the variants without activity.
# B1: tRNA (parent)
# chain: GUUCCGUUGGCGUAAUGGUAACGCGUCUCCCUCCUAAGGAGAAGACUGCGGGUUCGAGUCCCGUACGGAACG
# Variants of: B1
# Experiment: yeast fitness relative to wild type (ratio to wild type); higher = fitter; tRNA-Arg(CCU), competitive growth, 37 C, YPD
# In short: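 Variants of the tRNA-Arg(CCU) gene were chemically synthesised with a 3% per-site mutation rate across 69 sites and placed at the native genomic locus in Saccharomyces cerevisiae. Six parallel replicates of the pooled strains were competed in YPD at 37°C for 24 hours, and gene amplicons from the start and end populations were read by 100-nucleotide paired-end sequencing. Darwinian fitness relative to wild type was derived from changes in genotype frequencies. Genotypes required ≥ 100 starting reads, and estimates < 0.5 were set to 0.5.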
row,Variant,yeast fitness
1,U2C A15U C34A G39C A40C G56C C61G C62G G68C,≤ 0.5
2,U2C C22U A40U,0.574
3,U2C C62U G68C A69G,≤ 0.5
4,U2C C29U A37G A57G,≤ 0.5
5,U2C C24G A37G G58A G67A,≤ 0.5
6,U2C C22A C29A G51C,0.596
7,U2C C61G U64C,≤ 0.5
8,U2C C49G,0.798
9,U2C A40G A45C,≤ 0.5
10,U2C G25A A69U,0.711
11,U2C G10C C24A C31U A36C G48A,≤ 0.5
12,U2C G10A,0.803
13,U2C C4A C60A C62U,≤ 0.5
14,U2C G39A,0.884
15,U2C C24G C49U,≤ 0.5
16,U2C C24G C46U A70U,0.537
17,U2C A14U C61G A70G,≤ 0.5
18,U2C C11U A21C U26C A57U,≤ 0.5
19,U2C C34U C46A,≤ 0.5
20,U2C C4A C11U C60A C62U,≤ 0.5
21,U2C C5G C46U U54G A65C,≤ 0.5
22,U2C C24G A36G A42U A45U,≤ 0.5
23,U2C C30U C31G,0.771
24,U2C A65U G67A,0.698

row,Variant,yeast fitness
1,U2C G25A A42U A65C G67C,≤ 0.5
2,U2C A15U A37G,≤ 0.5
3,U2C A40U G58C,0.705
4,U2C C5G C62U,0.717
5,U2C A15C C55G A57C C66A,≤ 0.5
6,U2C G23A C33G U35G C60U C62G,≤ 0.5
7,U2C G6A,0.998
8,U2C C30U C33U G63C,≤ 0.5
9,U2C G18C C30U A57C U64C,≤ 0.5
10,U2C C24U C29U C30A A69U,≤ 0.5
11,U2C A15C G23A C31G A45U,0.61
12,U2C C27A C31G,0.557
13,U2C G6A G23A C27U A45C U47C C60A,≤ 0.5
14,U2C C4A C27G C34G G51A,0.514
15,U2C G23C C27G A45G G52A C66A,0.534
16,U2C A14G G17A C46U C60A,≤ 0.5
17,U2C C30U C31G G50U,≤ 0.5
18,U2C G18C C55G C61G,0.541
19,U2C A21U U35A G41C U47A G67C,≤ 0.5
20,U2C A14G G18A U32A G44A,0.527
21,U2C G23C,0.651
22,U2C C5U C11G U19A C30U G58A,≤ 0.5
23,U2C G23A C31G G58A,≤ 0.5
24,U2C G38A U47A C55G C61U,≤ 0.5

row,Variant,yeast fitness
1,U2C A37G A40G A45U,≤ 0.5
2,U2C C27A A69C,≤ 0.5
3,U2C A37U U53A G63A,≤ 0.5
4,U2C C4G C27G U32A U35C C49A U59C,≤ 0.5
5,U2C A43C A45C G51C,≤ 0.5
6,U2C A15C C22A C31U C55A,≤ 0.5
7,U2C G18C G25C C30A G63C,≤ 0.5
8,U2C A15G U19A A20U A37U A45G U47G C61G,0.676
9,U2C G9C,0.722
10,U2C C49A C62U,≤ 0.5
11,U2C G18A C29A,≤ 0.5
12,U2C C49G C55U,0.573
13,U2C G48A C66U,0.681
14,U2C A20G C62U,0.599
15,U2C C4U C34U C55U G68C,≤ 0.5
16,U2C A21G C33G A69C,0.57
17,U2C G18C G25C A40C G51A G56A C66G,≤ 0.5
18,U2C C5A C24A U47A C66G,≤ 0.5
19,U2C A57C,0.679
20,U2C A57U,0.685
21,U2C C5A C46U,0.591
22,U2C C5G C27U A45G U53C,≤ 0.5
23,U2C A21C C30A C62U A70U,≤ 0.5
24,U2C C4G G9A C24U A45C,≤ 0.5

row,Variant,yeast fitness
1,U2C C49G G58A,≤ 0.5
2,U2C C29U C31G U35A,≤ 0.5
3,U2C C4U C34A A65C C66G,0.583
4,U2C C5U C27G U28A A43U,≤ 0.5
5,U2C C5G G9A A15U,0.539
6,U2C A37G G38C C49U G52C A57C A65C,≤ 0.5
7,U2C A21G G68A,0.864
8,U2C A45C C46U G68C,≤ 0.5
9,U2C C46G,0.98
10,U2C G25C A43U,0.624
11,U2C G9A A20G,1.07
12,U2C A42C C66U,0.574
13,U2C A37U,0.826
14,U2C A37G,0.67
15,U2C A37C,0.81
16,U2C C11A C31U C33U A42C,0.527
17,U2C A45G G68A,≤ 0.5
18,U2C C22A C29A C55U C61A,≤ 0.5
19,U2C G6A A20U C30U A36U C62U,≤ 0.5
20,U2C C4U C34U,0.719
21,U2C C24G,0.946
22,U2C A15U U16C G23C,≤ 0.5
23,U2C C11U,1.03
24,U2C G41A C62U,0.528

row,Variant,yeast fitness
1,U2C A20U A40U C62A C66A,≤ 0.5
2,U2C C29A A43G,0.603
3,U2C G10C G41A G50C,0.585
4,U2C A15C A20C A65U,0.52
5,U2C A45C C49U,0.698
6,U2C C5A A65U,0.668
7,U2C C24U G44C A69U,≤ 0.5
8,U2C A20G C27G A37C G38C A43G A69U,≤ 0.5
9,U2C C34G A45C A57C,≤ 0.5
10,U2C C11U C22U A57U,≤ 0.5
11,U2C A20U C34G A42G A43U A65G,≤ 0.5
12,U2C C66A A69C,≤ 0.5
13,U2C C11A A14C C22U A45U,≤ 0.5
14,U2C G10C G51A C60U G67A,≤ 0.5
15,U2C G12C C49U A65G,≤ 0.5
16,U2C A14G G48C,0.709
17,U2C G23C C33A G50C G58C A70G,≤ 0.5
18,U2C C27A A40G C61G,≤ 0.5
19,U2C G48A C60A A70G,≤ 0.5
20,U2C G48A G63C,0.953
21,U2C A40C A57C C66U,≤ 0.5
22,U2C C11U A37U U53A,≤ 0.5
23,U2C G12A A15G C66U,0.577
24,U2C C22U G48A G63C,0.701

row,Variant,yeast fitness
1,U2C A21G A65U,0.665
2,U2C C4U C27U A45C G48A G56C,≤ 0.5
3,U2C A42G C61G,≤ 0.5
4,U2C G10A C34G C46U G48C U54G,≤ 0.5
5,U2C C61G,0.553
6,U2C C61A,0.783
7,U2C A40G U59C,0.587
8,U2C A15U C46A,≤ 0.5
9,U2C C11G C27U C46G,0.606
10,U2C C24G U26G C34A A36C,≤ 0.5
11,U2C A20G,0.98
12,U2C A20C,0.98
13,U2C G10C A45C,≤ 0.5
14,U2C C46U G50A,0.737
15,U2C G25C A70G,0.978
16,U2C A20U G25A C27G G67A,≤ 0.5
17,U2C G10C C31U A43G,0.525
18,U2C C5G U59A,0.613
19,U2C C29U C62U A70U,≤ 0.5
20,U2C C27A C62A,0.641
21,U2C G9A C24G C30U C62U,≤ 0.5
22,U2C C4A U13C C29U U47A G52A C62U,≤ 0.5
23,U2C C27G C31G A69U,≤ 0.5
24,U2C C27U A69C,0.729

row,Variant,yeast fitness
1,U2C C27U G41A,1.06
2,U2C C24G C34U C49A,≤ 0.5
3,U2C C24U C31U C46A U59A C61A,≤ 0.5
4,U2C G18A U28C A42C,≤ 0.5
5,U2C G23C C29A C49G A57U,≤ 0.5
6,U2C A15U A20U C27U C61G,≤ 0.5
7,U2C G12A A15G C62U,≤ 0.5
8,U2C G10A U54A,0.554
9,U2C C30U A36C A45U G50C,≤ 0.5
10,U2C C4U A42G,0.512
11,U2C A15G A69C,0.691
12,U2C C4U C31A C33U G56C,≤ 0.5
13,U2C G10A C49A A65U,≤ 0.5
14,U2C A40C,0.851
15,U2C A45G G56C,0.575
16,U2C C31G U35A A69U,≤ 0.5
17,U2C C60A,0.66
18,U2C G6A U16A,0.65
19,U2C C5G A37G G48A,≤ 0.5
20,U2C A36C G38C C55U C62A,≤ 0.5
21,U2C C27A G41A C49A U53C U54C,≤ 0.5
22,U2C G38A C60G,0.558
23,U2C G18A C24A U28A U32C A57C G67U,≤ 0.5
